Results from ChEMBL document CHEMBL1126984, “o-phenylphenols: potent and orally active leukotriene B4 receptor antagonists” (J Med Chem, 1993).

Tests used:
Cavia porcellus [1] = assay: In vivo antagonistic activity against LTB4 induced airway obstruction in guinea pig following intravenous administration; type: functional
Method in brief: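 Guinea pigs dosed intravenously 5 min before a 3.0 µg/kg iv LTB4 challenge. Animals killed 1 min after challenge. Excised lung gas volume (ELGV) measured as the index of airway obstruction severity. Means ± SEM, 3-14 guinea pigs per group; ED50 in mg/kg.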

Cavia porcellus [2] = assay: In vivo antagonistic activity against LTB4 induced airway obstruction in guinea pig following oral administration; type: functional
Method in brief: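 Guinea pigs dosed orally 2 h before a 3.0 µg/kg iv LTB4 challenge. Animals killed 1 min after challenge. Excised lung gas volume (ELGV) measured as the index of airway obstruction severity. Means ± SEM, 3-14 guinea pigs per group.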

Cavia porcellus [3] = species: Cavia porcellus; assay: Inhibition of LTB4-induced contraction of guinea pig lung parenchyma strips; type: functional
Leukotriene B4 receptor [4] = target: T1, Leukotriene B4 receptor (Homo sapiens, UniProt Q9NPC1+Q15722); assay: Inhibition of [3H]LTB4 receptor binding in human neutrophils; type: protein assay
[5] = target: Leukotriene B4 receptor (Cavia porcellus); assay: Inhibition of [3H]LTB4 receptor binding in guinea pig lung membrane
Leukotriene B4 receptor [6] = target: T1, Leukotriene B4 receptor; assay: Inhibition of LTB4-induced human neutrophil CD11b/CD18 integrin up-regulation; type: functional

| Structure (SMILES) | ED50 (Cavia porcellus [1]) | ED50 (Cavia porcellus [2]) | pKB (Cavia porcellus [3]) | IC50 (Leukotriene B4 receptor [4]) | Ki [5] | IC50 (Leukotriene B4 receptor [6]) |
| --- | --- | --- | --- | --- | --- | --- |
| CCc1cc(-c2ccccc2)c(O)cc1OCCCCCC(C)(C)c1nn[n-]n1.[Na+] | 0.05 mg/kg | 0.7 mg/kg | 8.3 | – | – | – |
| CCc1cc(-c2ccc(F)cc2)c(O)cc1OCCCCCC(C)(C)c1nn[n-]n1.[Na+] | 0.03 mg/kg | 0.56 mg/kg | 8.3 | – | – | – |
| CCc1cc(-c2cccc(C(F)(F)F)c2)c(O)cc1OCCCCCC(C)(C)c1nn[n-]n1.[Na+] | – | – | – | 0.0332 µM | 0.0769 µM | – |
| CCc1cc(-c2ccccn2)c(O)cc1OCCCCCC(C)(C)c1nn[n-]n1.[Na+] | – | – | – | 0.453 µM | 0.196 µM | – |
| CCc1cc(-c2ccc(N(C)C)cc2)c(O)cc1OCCCCCC(C)(C)c1nn[n-]n1.[Na+] | – | – | – | 0.0158 µM | 0.0859 µM | – |
| CCc1cc(C(C)=O)c(O)cc1OCCCCCC(C)(C)c1nn[n-]n1.[Na+] | – | – | 6.7 | – | – | – |
| CCOc1cc(CC)c(OCCCCCC(C)(C)c2nn[n-]n2)cc1O.[Na+] | – | – | 6.6 | – | – | – |
| CCCc1cc(CC)c(OCCCCCC(C)(C)c2nn[n-]n2)cc1O.[Na+] | – | – | 7.6 | 0.0093 µM | 0.0142 µM | 0.161 µM |
